# Experimental data reported in ChEMBL document CHEMBL2057154, “Discovery and optimization of novel purines as potent and selective CB2 agonists” (Bioorg Med Chem Lett, 2012).
# Active and inactive are the calls of the source. No cut-off for these calls is given here.
# Columns and labels:
# Homo sapiens [1] = species: Homo sapiens; test: Selectivity ratio of EC50 for human CB1 receptor to EC50 for human CB2 receptor
# Cannabinoid receptor 2 [2] = molecular target: T1, Cannabinoid receptor 2 (Homo sapiens, UniProt P34972); test: Agonist activity at human CB2 receptor expressed in CHO cells assessed as [35S]-GTPgammaS binding preincubated for 25 mins measured after 30 mins by scintillation proximity assay relative to control; type: functional, cell-based
# T1 sequence (P34972 whole entry): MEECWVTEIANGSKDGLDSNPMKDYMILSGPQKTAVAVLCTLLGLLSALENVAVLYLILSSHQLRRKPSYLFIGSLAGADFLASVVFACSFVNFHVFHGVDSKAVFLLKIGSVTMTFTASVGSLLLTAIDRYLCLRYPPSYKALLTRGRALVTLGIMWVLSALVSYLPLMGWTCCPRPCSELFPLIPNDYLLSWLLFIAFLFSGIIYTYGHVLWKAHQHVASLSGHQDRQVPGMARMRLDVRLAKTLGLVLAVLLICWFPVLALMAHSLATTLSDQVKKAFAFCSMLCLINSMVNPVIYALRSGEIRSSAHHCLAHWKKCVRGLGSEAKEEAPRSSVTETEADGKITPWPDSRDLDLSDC
# [3] = Drug metabolism in dog liver microsomes at 4 uM after 30 mins by LC-ESI/MS analysis; type: ADME, Canis lupus familiaris, Microsome; settings: read-out: Drug metabolism
# Cannabinoid receptor 1 [4] = molecular target: T2, Cannabinoid receptor 1 (Homo sapiens, UniProt P21554); test: Agonist activity at human CB1 receptor expressed in CHO cells assessed as [35S]-GTPgammaS binding preincubated for 25 mins measured after 30 mins by scintillation proximity assay; type: functional, cell-based
# T2 sequence (P21554 whole entry): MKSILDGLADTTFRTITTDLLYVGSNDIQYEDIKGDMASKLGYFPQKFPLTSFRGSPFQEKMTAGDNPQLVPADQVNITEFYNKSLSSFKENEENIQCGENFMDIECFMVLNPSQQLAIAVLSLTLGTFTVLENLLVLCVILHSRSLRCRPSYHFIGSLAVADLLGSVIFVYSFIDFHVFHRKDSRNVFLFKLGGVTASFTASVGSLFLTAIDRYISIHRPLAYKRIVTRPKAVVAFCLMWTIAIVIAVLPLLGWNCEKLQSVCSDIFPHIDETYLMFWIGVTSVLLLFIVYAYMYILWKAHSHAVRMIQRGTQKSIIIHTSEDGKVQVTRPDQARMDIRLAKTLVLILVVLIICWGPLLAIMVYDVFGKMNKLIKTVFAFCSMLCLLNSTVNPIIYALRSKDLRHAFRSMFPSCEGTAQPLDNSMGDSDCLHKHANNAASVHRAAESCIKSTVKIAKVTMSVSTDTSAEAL
# [5] = Drug metabolism in rat liver microsomes at 4 uM after 30 mins by LC-ESI/MS analysis; type: ADME, Microsome; settings: read-out: Drug metabolism
# Cannabinoid receptor 2 [6] = molecular target: T1, Cannabinoid receptor 2; test: Agonist activity at human CB2 receptor expressed in CHO cells assessed as [35S]-GTPgammaS binding preincubated for 25 mins measured after 30 mins by scintillation proximity assay; type: functional, cell-based
# [7] = Drug metabolism in human liver microsomes at 4 uM after 30 mins by LC-ESI/MS analysis; type: ADME, Microsome; settings: read-out: Drug metabolism
# Rattus norvegicus [8] = test: Induction of hypothermia in monoiodoacetic acid rat model of osteoarthritic pain at 0.5 mg/kg, ip; type: organism-based; design: dose 0.5 mg/kg, route intraperitoneal; settings: in vivo
# Outline: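 Rats given the non-selective cannabinoid agonist (positive control) at 0.5 mg/kg ip. Body temperature drop was the read-out, used as an in vivo marker of central CB1 receptor activation.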
# [9] = Oral bioavailability in Sprague-Dawley rat at 1 mg/kg; type: ADME, organism-based; settings: in vivo
# Outline: (§1)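 Male Sprague–Dawley rats dosed 1 mg/kg iv and 1 mg/kg po; plasma pharmacokinetic parameters derived from the iv and oral arms.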
# Rattus norvegicus [10] = test: Hepatic clearance in Sprague-Dawley rat at 1 mg/kg, iv; type: ADME, organism-based, Liver; design: dose 1 mg/kg, route intravenous; settings: in vivo; outline: as §1
# [11] = Lipophilicity, log P of the compound; type: physicochemical; settings: octanol/water
# Cytochrome P450 2D6 = Cytochrome P450 2D6 (Homo sapiens, UniProt P10635); test: Inhibition of CYP2D6; type: ADME
# Chain of Cytochrome P450 2D6 (P10635 whole entry): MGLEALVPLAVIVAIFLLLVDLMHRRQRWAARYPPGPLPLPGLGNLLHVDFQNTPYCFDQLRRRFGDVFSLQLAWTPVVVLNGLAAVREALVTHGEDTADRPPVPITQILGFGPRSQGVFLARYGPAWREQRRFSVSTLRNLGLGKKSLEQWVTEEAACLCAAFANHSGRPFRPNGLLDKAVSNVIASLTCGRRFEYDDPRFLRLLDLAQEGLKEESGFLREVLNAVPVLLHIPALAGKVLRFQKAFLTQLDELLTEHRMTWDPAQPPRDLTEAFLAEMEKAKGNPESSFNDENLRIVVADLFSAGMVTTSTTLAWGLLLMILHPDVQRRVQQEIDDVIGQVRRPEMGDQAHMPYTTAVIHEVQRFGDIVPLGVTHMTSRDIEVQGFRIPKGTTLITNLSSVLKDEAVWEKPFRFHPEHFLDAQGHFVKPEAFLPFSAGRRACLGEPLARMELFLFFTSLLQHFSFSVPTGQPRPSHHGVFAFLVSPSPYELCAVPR
# Cannabinoid receptor 2 [12] = molecular target: T1, Cannabinoid receptor 2; test: Displacement of [3H]-CP-55,940 from human CB2 receptor expressed in CHO cells; type: cell-based
# Cannabinoid receptor 2 [13] = molecular target: T3, Cannabinoid receptor 2 (Rattus norvegicus, UniProt Q9QZN9); test: Displacement of [3H]-CP-55,940 from rat CB2 receptor expressed in CHO cells; type: cell-based
# T3 sequence (Q9QZN9 whole entry): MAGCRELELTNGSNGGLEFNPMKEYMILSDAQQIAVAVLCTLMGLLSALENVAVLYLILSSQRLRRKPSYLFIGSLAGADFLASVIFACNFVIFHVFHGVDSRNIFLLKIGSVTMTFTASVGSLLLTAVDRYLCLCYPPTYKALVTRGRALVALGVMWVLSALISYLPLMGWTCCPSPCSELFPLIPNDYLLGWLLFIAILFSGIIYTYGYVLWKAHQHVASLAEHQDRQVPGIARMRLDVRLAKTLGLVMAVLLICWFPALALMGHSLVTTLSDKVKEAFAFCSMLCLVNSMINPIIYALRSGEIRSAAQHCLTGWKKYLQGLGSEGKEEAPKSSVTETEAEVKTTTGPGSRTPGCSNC
# [14] = Solubility of the compound in simulated gastrointestinal fluid at pH 6.8; type: physicochemical
# Outline: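 Solubility determined in simulated GI fluid at pH 6.8.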
# [15] = Dissociation constant, pKa of the compound; type: physicochemical
# Rattus norvegicus [16] = test: Analgesic activity in monoiodoacetic acid rat model of osteoarthritic pain assessed as decrease in pain at 10 mg/kg, po measured after 29 days relative to control; type: functional, organism-based; design: dose 10 mg/kg
# Cannabinoid receptor 1 [17] = molecular target: T2, Cannabinoid receptor 1; test: Agonist activity at human CB1 receptor expressed in CHO cells assessed as [35S]-GTPgammaS binding preincubated for 25 mins measured after 30 mins by scintillation proximity assay relative to control; type: functional, cell-based
# [18] = molecular target: Voltage-gated inwardly rectifying potassium channel KCNH2 (Homo sapiens, UniProt Q12809); test: Displacement of [3H]dofetilide from human Erg expressed in human HEK293 cells; type: cell-based
# Chain of Voltage-gated inwardly rectifying potassium channel KCNH2 (Q12809 whole entry): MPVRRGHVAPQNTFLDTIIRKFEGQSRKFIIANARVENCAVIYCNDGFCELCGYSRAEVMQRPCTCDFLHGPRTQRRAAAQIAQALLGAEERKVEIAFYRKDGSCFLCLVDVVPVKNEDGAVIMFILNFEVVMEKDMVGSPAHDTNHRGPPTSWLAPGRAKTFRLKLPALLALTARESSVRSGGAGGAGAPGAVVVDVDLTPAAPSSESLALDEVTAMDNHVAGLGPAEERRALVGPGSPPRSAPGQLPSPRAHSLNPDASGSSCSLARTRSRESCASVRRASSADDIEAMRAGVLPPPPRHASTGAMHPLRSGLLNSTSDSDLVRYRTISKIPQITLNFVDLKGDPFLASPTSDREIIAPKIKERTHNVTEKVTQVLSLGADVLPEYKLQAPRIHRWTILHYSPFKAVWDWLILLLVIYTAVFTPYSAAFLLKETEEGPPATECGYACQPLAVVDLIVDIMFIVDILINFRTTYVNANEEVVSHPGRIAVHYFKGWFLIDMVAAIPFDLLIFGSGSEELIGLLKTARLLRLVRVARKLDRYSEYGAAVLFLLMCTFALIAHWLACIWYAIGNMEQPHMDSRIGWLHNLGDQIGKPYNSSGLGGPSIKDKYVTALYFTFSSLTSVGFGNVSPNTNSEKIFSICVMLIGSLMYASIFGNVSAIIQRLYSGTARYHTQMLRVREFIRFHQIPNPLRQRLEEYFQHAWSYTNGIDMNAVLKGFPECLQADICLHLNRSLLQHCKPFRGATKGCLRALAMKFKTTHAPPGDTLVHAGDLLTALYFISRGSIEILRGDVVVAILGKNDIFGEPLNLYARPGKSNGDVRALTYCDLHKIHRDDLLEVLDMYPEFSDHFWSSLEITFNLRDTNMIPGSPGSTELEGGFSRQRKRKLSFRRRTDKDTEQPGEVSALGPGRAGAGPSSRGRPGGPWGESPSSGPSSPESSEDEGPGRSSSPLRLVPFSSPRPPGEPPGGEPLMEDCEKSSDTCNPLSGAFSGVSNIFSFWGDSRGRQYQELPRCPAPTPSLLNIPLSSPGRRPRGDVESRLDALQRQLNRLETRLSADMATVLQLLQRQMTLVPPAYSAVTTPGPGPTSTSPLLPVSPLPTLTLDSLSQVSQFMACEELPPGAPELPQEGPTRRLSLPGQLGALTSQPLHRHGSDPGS
# Outline: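 hERG affinity measured by [3H]-dofetilide displacement from hERG channels stably expressed in HEK293 cells.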
# [19] = Volume of distribution in Sprague-Dawley rat at 1 mg/kg, iv; type: ADME, organism-based; design: dose 1 mg/kg, route intravenous; settings: in vivo; outline: as §1
# Rattus norvegicus [20] = test: Analgesic activity in monoiodoacetic acid rat model of osteoarthritic pain assessed as decrease in pain at 10 mg/kg, po pretreated with CB2 antagonist SR144528 at 3 mg/kg, ip administered 30 mins prior to compound treatment; type: functional, organism-based
# Outline: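 SR-144528 given at 3 mg/kg ip 30 min before the oral test dose (10 mg/kg) in the rodent monoiodoacetic acid osteoarthritic knee pain model.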
# [21] = (§2) Binding affinity to 5HT1; design: species or system Homo sapiens
# Rattus norvegicus [22] = test: Analgesic activity in monoiodoacetic acid rat model of osteoarthritic pain assessed as decrease in pain at 3 mg/kg, po measured after 29 days relative to control; type: functional, organism-based; design: dose 3 mg/kg
# [23] = Ratio of drug uptake in brain to plasma of Sprague-Dawley rat; type: ADME; settings: read-out: BPR
# [24] = Aqueous solubility of the compound at pH 7; type: physicochemical; settings: buffer
# cytochrome P450 = cytochrome P450 (Homo sapiens, UniProt P04798+P05177+P05181+P08684+P10632+P10635+P11509+P11712+P13584+P20813+P20815+P20853+P24462+P24903+P33260+P33261+P51589+P78329+P98187+Q02928+Q08477+Q16678+Q16696+Q5TCH4+Q6VVX0+Q7Z449+Q8TAV3+Q96SQ9+Q9HB55); test: Inhibition of cytochrome P450; type: ADME
# Homo sapiens [25] = species: Homo sapiens; test: as §2
Structure (SMILES),Ratio EC50 (Homo sapiens [1]),Efficacy (Cannabinoid receptor 2 [2]) [%],"metabolised at 0.5 h, 4 µM [3] [%]",EC50 (Cannabinoid receptor 1 [4]) [nM],"metabolised at 0.5 h, 4 µM [5] [%]",EC50 (Cannabinoid receptor 2 [6]) [nM],"metabolised at 0.5 h, 4 µM [7] [%]",other results
Cc1nc(N2CCC(C)CC2)c2cc(-c3ccccc3)sc2n1,> 502,85.3,75,> 100000,93,199,49,–
COC(=O)NCCn1c(-c2ccccc2Cl)nc2c(N3CCN(C)CC3)nc(C)nc21,> 2110,79.5,62,> 100000,25,47.5,14,–
CCCCCCC(C)(C)c1ccc([C@@H]2C[C@H](O)CC[C@H]2CCCO)c(O)c1 [CP-55940],–,–,–,–,–,–,–,Activity (Rattus norvegicus [8]): Toxic
CCN1CCN(c2nc(C)nc3sc(-c4ccccc4)cc23)CC1,104,84.5,97,2600,94,24.8,73,bioavailability [9]: 91%; CLH (Rattus norvegicus [10]): 90 mL/min/kg; logP [11]: 3.7; IC50 (Cytochrome P450 2D6): 3000 nM; Ki (Cannabinoid receptor 2 [12]): 82 nM; Ki (Cannabinoid receptor 2 [13]): 16 nM; solubility [14]: > 200 µM; pKa [15]: 7.5; Activity (Rattus norvegicus [16]): Active; Efficacy (Cannabinoid receptor 1 [17]): 73.6%; IC50 [18]: > 10000 nM; Vd [19]: 10 L/kg; Activity (Rattus norvegicus [20]): inactive; Ki [21]: 1000 nM
O=C(O)Cc1ccccc1Nc1c(Cl)cccc1Cl,–,–,–,–,–,–,–,Activity (Rattus norvegicus [22]): Active
CCN1CCN(c2nc(C)nc3c2nc(-c2ccccc2Cl)n3C)CC1,–,–,–,–,–,–,–,Kp [23]: 1; logP [11]: 3.1; solubility [24]: > 2000 µg/mL; IC50 (cytochrome P450): > 10000 nM; Activity (Homo sapiens [25]): Active
Cc1nc(N2CCN(C)CC2)c2cc(-c3ccccc3)sc2n1,133,90.6,97,5910,95,44.4,56,Efficacy (Cannabinoid receptor 1 [17]): 70.9%
CC(=O)N1CCN(c2nc(C)nc3sc(-c4ccccc4)cc23)CC1,> 543,95.4,62,> 100000,28,184,25,solubility [14]: 41 µM
